Test results reported in the EternaBench riboswitch data.

System: MS2 coat protein
Assay: apparent Kd, MS2 coat protein; higher = weaker binding; RNA-MaP array; FMN 200 µM where present
Procedure, shortened: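 Stalled E. coli RNA polymerase transcribed the designs on Illumina sequencing-chip clusters. SNAP-549-labelled MS2 coat protein was titrated from 0.7 or 1.5 nM, doubling to 3 µM, without and then with constant ligand, in 100 mM Tris-HCl pH 7.5, 80 mM KCl, 4 mM MgCl2, BSA, DTT, yeast tRNA and Tween-20. Per-cluster binding curves were fitted to green signal normalised to red-channel RNA signal and control-cluster median Fmax. The apparent Kd is the median of the filtered fits.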

[1] = designed as: OFF switch for flavin mononucleotide, no ligand
[2] = ligand present: flavin mononucleotide, designed as: OFF switch for flavin mononucleotide
[3] = designed as: ON switch for flavin mononucleotide, no ligand
[4] = ligand present: flavin mononucleotide, designed as: ON switch for flavin mononucleotide

Sequence	apparent Kd [1] [nM]	apparent Kd [2] [nM]	apparent Kd [3] [nM]	apparent Kd [4] [nM]
CAGUAGAUCCGAGGAUAUACAAUCCGGAAACGGUACAUGAGGAUCACCCAUGUAGAAGGCGGAUCUACAGGUACUAAAGUACCG	6.37	9.59		
CAGUUAAAAGUGAGGUCUUCGACAUGAGGAUCACCCAUGUACGAGGAUAUGUAAUAUACGGUAUAGCAGAAGGCGUAUGGGUGU	20.9	46.9		
CAGUUCUGAGGAUAUCCAUCCUCCUACAUGAGGAUCACCCAUGUUUCCCUCUGGGUUUUCGGAGAAGGCAGUUAUU	321	556		
CAUAACUUUUCUCAUGUAAACAUGAGGAUCACCCAUGUAAUGAGAAGGAGGCGGCAGAGAGCAUCCUAGGAUAUCAGAAUUGUU	7.02	6.74		
CAUACACAUGAGGAUCACCCAUGUGAGGAUAUGCGUACGUUGUCCGUAGGCGACGUGCGCAGAAGGCGCAAGGU	63.3	81		
CAUACAGUAGUCAGGAUAUUGGAAGAGACACGGAACGAGAAGGGACAUGAGGAUCACCCAUGUAUACUGUAAAG	26.8	22.6		
CAUACAGUAGUUAGGAUAUUGCAACGUACACGGAACGAGAAGGGACAUGAGGAUCACCCAUGUAGAUUGUAAAG	21.8	21.1		
CAUCAUCAAGUGAGGAUAUCGUCAAAUCAAUCAAACGAGAAGGCACAUGAGGAUCACCCAUGUCGACUCAUCAA	18.3	24.9		
CAUCCACAUGAGGAUCACCCAUGUCAGGAUAUCUAUCAUAGCAUCGAAAGAUGCGGGUAGAGAAGGGACAAACC	12.9	20.2		
CAUCGGAAGCAGAAGGCAUGAACGGACAUGAGGAUCACCCAUGUUGGAAACUCAUGCCCGAAAGAUGAGGAUAUGCGUCCGGGU	72.8	17		
CAUCUCCCUUUUACAUGAGGAUCACCCAUGUUUUCAUAUUGAGAGGAUAUCGUAUUUGGAAACAUCGAGAAGGCUCAUUUGUAU			536	175
CAUGUCCUCACAGGAUAUGCACCACUUUGUGGUGCAGAAGGGUGGUAACAUGAGGAUCACCCAUGUGGACAUGAUAUAUUUAAU			523	294
CAUGUCUGAGGAUAUCGUUUUUUGUACAUGAGGAUCACCCAUGUCCUAUUUUUUAUAUUACGAGAAGGCAGUGGAU	36.4	22.2		
CAUUAACAUGAGGAUCACCCAUGUGAGGAUAUGAUAUUACUAGGACGGCUGUAAUCAAUCAGAAGGCACAUCUU	20.4	44.5		
CAUUAAUUCAUUAUAGUAAUUAUACAGGAUAUGUAACAUGAGGAUCACCCAUGUAUUCUUGGUAAACAGAAGGGUAUUACAAGU	13.7	12.8		
CCAACGUACAAUUUAGAUCUACAUGAGGAUCACCCAUGUACGGAGGAUAUCAGCUCGUUUAGAGCUGAGAAGGCCGAAUUAAUU			342	77.4
CCAAGCUGUGUGAGGAUAUGCUGAACCUUGGUUCAGCAGAAGGCACAUGAGGAUCACCCAUGUGAAGAGCUUGG	17.3	69.3		
CCAAGCUGUGUGAGGAUAUGCUGGUCGAAAGAUCAGCAGAAGGCACAUGAGGAUCACCCAUGUGAAAAGCUUGG	18.3	50.9		
CCACAUGAGGAUCACCCAUGUAGGAUAAAUCACGGCUUGGCACAGGAUAUACGGAGCGACGGAUCGUAGAAGGGUGCACUCGGC			8.37	6.07
CCAGAGACAUAAGGAUAUCGAGUGGAUAACACUCGAGAAGGUAUGUGAAAACAUGAGGAUCACCCAUGUGAUCAAUACUCUGGA			20.1	20.4
CCAGAGAUAUGAGGAUAUCGAGUGGAAUACACUCGAGAAGGCAUGUGAAUACAUGAGGAUCACCCAUGUGAUCAAUACUCUGGA			171	32.6
CCAGCGUAUGUAAGGAUAUGCUGGUCCUUGGAUCAGCAGAAGGUACAUGAGGAUCACCCAUGUGUAAUCGUUGG	20.6	56.1		
CCAGCGUAUGUGAGGAUAUGCUGGUCCUUGGAUCAGCAGAAGGCACAUGAGGAUCACCCAUGUGGUGUCGUUGG	303	37		
